From ChEMBL document CHEMBL1124602, “Diethylstilbestrol-linked cytotoxic agents: synthesis and binding affinity for estrogen receptors” (J Med Chem, 1989)
Calls of active or inactive are those of the source. The calls are words filed in the database; no cut-off is given here.

These compounds were tested against T1, Estrogen receptor (Rattus norvegicus) (UniProt P06211+Q62986) (assay: Relative binding affinity (RBA) for estrogen receptor of rat uterine cytosol compared to [3H]estradiol). Settings: not given.
Type: protein assay
Summary of the method: (§1)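 Competitive binding: rat uterine cytosol incubated 30 min at 18 °C with 5 × 10⁻⁹ [³H]estradiol, alone or with increasing competitor (10⁻⁹ to 10⁻⁵ M). Unlabeled estradiol serves as the reference competitor for relative binding affinity.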

| SMILES | relative binding affinity (RBA) |
| --- | --- |
| CC[C@@H](c1ccc(O)cc1)[C@H](CCCCOC(=O)NCCCl)c1ccc(O)cc1 | 1 |
| CC[C@@H](c1ccc(O)cc1)[C@H](CCCC(=O)O)c1ccc(O)cc1 | 0.1 |
| CC[C@@H](c1ccc(O)cc1)[C@H](CCCC(=O)Oc1ccc(Cl)cc1)c1ccc(O)cc1 | 0.3 |
| CCCC[C@H](c1ccc(O)cc1)[C@@H](CC)c1ccc(O)cc1 | 10 |
| CC[C@@H](c1ccc(O)cc1)[C@H](CCCC(=O)Oc1c(Cl)c(Cl)c(Cl)c(Cl)c1Cl)c1ccc(O)cc1 | 0.3 |

Further lines, results first:

| relative binding affinity (RBA) | SMILES |
| --- | --- |
| 0.2 | CCCCCCCC[C@H](c1ccc(O)cc1)[C@@H](CC)c1ccc(O)cc1 |
| 1.5 | CC[C@@H](c1ccc(O)cc1)[C@H](CCCCI)c1ccc(O)cc1 |
| 3 | CC[C@@H](c1ccc(O)cc1)[C@H](CCCCCl)c1ccc(O)cc1 |
| 1 | CC[C@@H](c1ccc(O)cc1)[C@H](CCCC(=O)N(CC)CC)c1ccc(O)cc1 |
| 1.8 | CC[C@@H](c1ccc(O)cc1)[C@H](CCCCOS(C)(=O)=O)c1ccc(O)cc1 |
| 1.2 | CCOCCCC[C@H](c1ccc(O)cc1)[C@@H](CC)c1ccc(O)cc1 |
| 1.5 | CC[C@@H](c1ccc(O)cc1)[C@H](CCCCO)c1ccc(O)cc1 |

These compounds were tested against T1, Estrogen receptor (Rattus norvegicus) (assay: Relative binding affinity (RBA) for estrogen receptor in rat uterine cytosol compared to [3H]estradiol; No binding). Settings: Uterus.
Summary of the method: as §1

| relative binding affinity (RBA) | SMILES |
| --- | --- |
| inactive | CC[C@@H](c1ccc(O)cc1)[C@H](CCCN[C@H]1C[C@H](O[C@H]2C[C@](O)(C(C)=O)Cc3c(O)c4c(c(O)c32)C(=O)c2c(OC)cccc2C4=O)O[C@@H](C)[C@H]1O)c1ccc(O)cc1 |
